These results are taken from ChEMBL document CHEMBL1124705, “Renin inhibitors containing isosteric replacements of the amide bond connecting the P3 and P2 sites” (J Med Chem, 1990).

The structures appear in SMILES notation. Some results are limits rather than exact numbers.

The first assay addresses T1, Renin (Homo sapiens, UniProt P00797).
T1 sequence (P00797 whole entry): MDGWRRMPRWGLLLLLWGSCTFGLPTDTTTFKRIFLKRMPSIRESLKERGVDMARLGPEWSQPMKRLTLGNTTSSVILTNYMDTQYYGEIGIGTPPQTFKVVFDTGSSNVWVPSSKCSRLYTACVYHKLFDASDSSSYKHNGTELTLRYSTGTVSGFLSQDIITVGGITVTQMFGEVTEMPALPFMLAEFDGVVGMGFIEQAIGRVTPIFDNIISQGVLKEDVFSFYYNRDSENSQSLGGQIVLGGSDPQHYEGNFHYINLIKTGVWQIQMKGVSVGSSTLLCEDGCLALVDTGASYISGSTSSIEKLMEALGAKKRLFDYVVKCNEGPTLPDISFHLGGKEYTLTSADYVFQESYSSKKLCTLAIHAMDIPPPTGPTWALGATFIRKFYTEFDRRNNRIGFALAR
Kind of assay: Inhibitory activity against human renin. In short, it runs like this: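 It was incubated 2 h at 37 °C with compound added in DMSO. Angiotensin I generated, linear over this period, was corrected for endogenous AI and expressed as percent of DMSO control. IC50 was estimated from semilog plots of three or more concentrations.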
A word on the IC50: it is the point on the concentration scale where inhibition reaches its midpoint. Turning to `CC(C)C[C@H](CC(O)[C@H](CC1CCCCC1)NC(=O)OC(C)(C)C)C(=O)N[C@@H](CC(C)C)C(O)CC(=O)N[C@@H](CC(C)C)C(=O)NCc1ccccc1` (stereo not given in full), it took 3.8 µM to reach half-maximal inhibition (IC50).
Same read-out and setting: for `CC(C)C[C@H](NC(=O)CC(O)[C@H](CC(C)C)NC(=O)[C@H](Cc1ccccc1)CC(O)[C@H](CC(C)C)NC(=O)OCc1ccccc1)C(=O)NCc1ccccc1` (stereo not given in full) the value was 8.4 µM.
The same measure, in the same setting: the value for `CC(C)C[C@H](NC(=O)CC(O)[C@H](CC(C)C)NC(=O)CCC(=O)[C@H](Cc1ccccc1)NC(=O)OC(C)(C)C)C(=O)NCc1ccccc1` (stereo not given in full) was 21 µM.
Regarding `CC(C)C[C@H](CC(O)[C@H](CC(C)C)NC(=O)OCc1ccccc1)C(=O)N[C@@H](CC(C)C)C(O)CC(=O)N[C@@H](CC(C)C)C(=O)NCc1ccccc1` (stereo not given in full), the IC50 is 6.7 µM.
In turn, `CC(C)C[C@H](NC(=O)CC(O)[C@H](CC(C)C)NC(=O)CCC[C@H](Cc1ccccc1)NC(=O)OC(C)(C)C)C(=O)NCc1ccccc1` (stereo not given in full) registered an IC50 of 23 µM.
`CC(C)C[C@H](NC(=O)C[C@@H](O)C(CC1CCCCC1)NC(=O)CC1OC1[C@H](Cc1ccccc1)NC(=O)OC(C)(C)C)C(=O)NCc1cccc(CN)c1` (stereo not given in full) yielded an IC50 of 0.32 µM.
Regarding `CC(C)C[C@H](NC(=O)C[C@@H](O)C(CC1CCCCC1)NC(=O)/C=C/C(O)[C@H](Cc1ccccc1)NC(=O)OC(C)(C)C)C(=O)NCc1ccccc1` (stereo not given in full), half-maximal inhibition (IC50) required 0.09 µM.
Still for that read-out and setting: for `CC(C)C[C@H](NC(=O)CC(O)[C@H](CC(C)C)NC(=O)[C@H](Cc1c[nH]cn1)NC[C@H](Cc1ccccc1)NC(=O)OC(C)(C)C)C(=O)NCc1ccccc1` (stereo not given in full) the value was 3.8 µM.
As for `CC(C)C[C@H](NC(=O)CC(O)[C@H](CC(C)C)NC(=O)CC(O)C(O)[C@H](CC1CCCCC1)NC(=O)OC(C)(C)C)C(=O)NCc1ccccc1` (stereo not given in full), half-maximal inhibition (IC50) required 6.5 µM.
The same measure, in the same setting: the value for `CC(C)C[C@H](NC(=O)CC(O)[C@H](CC(C)C)NC(=O)CCC(O)[C@H](CC(C)C)NC(=O)OCc1ccccc1)C(=O)NCc1ccccc1` (stereo not given in full) was 4 µM; that for `CC(C)C[C@H](NC(=O)CC(O)[C@H](CC(C)C)NC(=O)[C@H](Cc1cnc[nH]1)N(O)C[C@H](Cc1ccccc1)NC(=O)OC(C)(C)C)C(=O)NCc1ccccc1` (stereo not given in full) was 6.5 µM; that for `CC(C)C[C@H](NC(=O)CC(O)[C@H](CC(C)C)NC(=O)[C@H](Cc1c[nH]cn1)CC(O)[C@H](Cc1ccccc1)NC(=O)OC(C)(C)C)C(=O)NCc1ccccc1` (stereo not given in full) was 0.78 µM.
The same measure, in the same setting: the value for `CC(C)CC(=O)N[C@@H](Cc1ccccc1)CS(=O)(=O)[C@@H](Cc1ccccc1)C(=O)N[C@@H](CC(C)C)C(O)CC(=O)N[C@@H](C)C(=O)N[C@@H](CC(C)C)C(O)CC(=O)NCc1ccccc1` (stereo not given in full) was 1.5 µM; that for `CC(C)C[C@H](NC(=O)CC(O)[C@H](CC(C)C)NC(=O)[C@H](Cc1ccccc1)NC[C@H](Cc1ccccc1)NC(=O)OC(C)(C)C)C(=O)NCc1ccccc1` (stereo not given in full) was 4.2 µM; that for `CC(C)C[C@H](NC(=O)CC(O)[C@H](CC(C)C)NC(=O)C/C=C/[C@H](Cc1ccccc1)NC(=O)OC(C)(C)C)C(=O)NCc1ccccc1` (stereo not given in full) was 7 µM.
For `CC(C)C[C@H](NC(=O)C[C@@H](O)C(Cc1ccccc1)NC(=O)C/C=C/[C@H](Cc1ccccc1)NC(=O)OC(C)(C)C)C(=O)NCc1ccccc1` (stereo not given in full), the half-inhibitory concentration (IC50) came out at 9.2 µM.
Same read-out and setting: for `CC(C)C[C@H](NC(=O)CC(O)[C@H](CC(C)C)NC(=O)[C@H](Cc1ccccc1)N(O)C[C@H](Cc1ccccc1)NC(=O)OC(C)(C)C)C(=O)NCc1ccccc1` (stereo not given in full) the value was 18 µM.
Molecule `CC(C)C[C@H](NC(=O)CC(O)[C@H](CC(C)C)NC(=O)[C@H](Cc1ccccc1)[S+]([O-])C[C@H](Cc1ccccc1)NC(=O)OC(C)(C)C)C(=O)NCc1ccccc1` (stereo not given in full) had an IC50 of 5.4 µM.
As for `CC(C)C[C@H](NC(=O)C[C@@H](O)C(Cc1ccccc1)NC(=O)CC1OC1[C@H](Cc1ccccc1)NC(=O)OC(C)(C)C)C(=O)NCc1ccccc1` (stereo not given in full), inhibition was half-maximal at 4.4 µM (IC50).
The molecule `CC(C)CC(=O)N[C@@H](Cc1ccccc1)C1OC1CC(=O)N[C@@H](CC(C)C)C(O)CC(=O)N[C@@H](CC(C)C)C(=O)NCc1ccccc1` (stereo not given in full) returned an IC50 of 29 µM.
Same read-out and setting: the value for `CC(C)C[C@H](NC(=O)CC(O)[C@H](CC(C)C)NC(=O)[C@H](Cc1cnc[nH]1)NC[C@H](CC1CCCCC1)NC(=O)OC(C)(C)C)C(=O)NCc1ccccc1` (stereo not given in full) was 10 µM.
The molecule `CC(C)CC(=O)N[C@H](CN[C@H](C(=O)N[C@@H](CC(C)C)C(O)CC(=O)N[C@@H](CC(C)C)C(=O)NCc1ccccc1)C(C)C)C(C)C` (stereo not given in full) returned a 50% inhibitory concentration (IC50) of 15 µM.
`CC(C)C[C@H](NC(=O)C[C@@H](O)C(CC1CCCCC1)NC(=O)CCC[C@H](Cc1ccccc1)NC(=O)OC(C)(C)C)C(=O)NCc1cccc(CN)c1` (stereo not given in full) showed a half-inhibitory concentration (IC50) of 0.63 µM.
Turning to `CC(C)C[C@H](NC(=O)CC(O)[C@H](CC(C)C)NC(=O)/C=C/C(O)[C@H](Cc1ccccc1)NC(=O)OC(C)(C)C)C(=O)NCc1ccccc1` (stereo not given in full), the IC50 was determined as 2.1 µM.
On the same count and under the same terms, for `CC(C)C[C@H](NC(=O)C[C@@H](O)C(CC1CCCCC1)NC(=O)CC1OC1[C@H](Cc1ccccc1)NC(=O)OC(C)(C)C)C(=O)NCc1ccccc1` (stereo not given in full) the value was 0.53 µM.
Same read-out and setting: for `CC(C)C[C@H](CC(=O)[C@H](CC1CCCCC1)NC(=O)OC(C)(C)C)C(=O)N[C@@H](CC(C)C)C(O)CC(=O)N[C@@H](CC(C)C)C(=O)NCc1ccccc1` (stereo not given in full) the value was 26 µM.
The molecule `CC(C)CC(=O)N[C@H](CSCC(=O)N[C@@H](CC(C)C)C(O)CC(=O)N[C@@H](CC(C)C)C(=O)NCc1ccccc1)Cc1ccccc1` (stereo not given in full) came in with an IC50 of 18 µM.
On the same count and under the same terms, the value for `CC(C)C[C@H](NC(=O)CC(O)[C@H](CC(C)C)NC(=O)C(O)C(O)C(O)[C@H](Cc1ccccc1)NC(=O)OC(C)(C)C)C(=O)NCc1ccccc1` (stereo not given in full) was 11 µM.
`CC(C)C[C@H](NC(=O)C[C@@H](O)C(CC1CCCCC1)NC(=O)[C@H](Cc1cnc[nH]1)NC[C@H](Cc1ccccc1)NC(=O)OC(C)(C)C)C(=O)NCc1ccccc1` (stereo not given in full) showed an IC50 of 0.2 µM.
Molecule `CC(C)C[C@H](NC(=O)C[C@@H](O)C(CC1CCCCC1)NC(=O)CCC(O)[C@H](Cc1ccccc1)NC(=O)OC(C)(C)C)C(=O)NCc1ccccc1` (stereo not given in full) showed an IC50 of 0.061 µM.
Same read-out and setting: for `CC(C)CC(=O)N[C@H](CS[C@@H](Cc1ccccc1)C(=O)N[C@@H](CC(C)C)C(O)CC(=O)N[C@@H](C)C(=O)N[C@@H](CC(C)C)C(O)CC(=O)NCc1ccccc1)Cc1ccccc1` (stereo not given in full) the value was 7.4 µM.
On the same count and under the same terms, the value for `CC(C)C[C@H](NC(=O)CC(O)[C@H](CC(C)C)NC(=O)CC(O)C(O)[C@H](Cc1ccccc1)NC(=O)OC(C)(C)C)C(=O)NCc1ccccc1` (stereo not given in full) was 1.4 µM; that for `CC(C)CC(=O)N[C@H](/C=C/CC(=O)N[C@@H](CC(C)C)C(O)CC(=O)N[C@@H](CC(C)C)C(=O)NCc1ccccc1)Cc1ccccc1` (stereo not given in full) was 13 µM; that for `CC(C)C[C@H](NC(=O)CC(O)[C@H](CC(C)C)NC(=O)C/C=C\[C@H](Cc1ccccc1)NC(=O)OC(C)(C)C)C(=O)NCc1ccccc1` (stereo not given in full) was greater than 100 µM.
On to `CC(C)CC(=O)N[C@@H](Cc1ccccc1)C[S+]([O-])[C@@H](Cc1ccccc1)C(=O)N[C@@H](CC(C)C)C(O)CC(=O)N[C@@H](C)C(=O)N[C@@H](CC(C)C)C(O)CC(=O)NCc1ccccc1` (stereo not given in full), for which the IC50 was 2 µM.
In the case of `CC(C)C[C@H](NC(=O)C[C@@H](O)C(CC1CCCCC1)NC(=O)CCC(O)[C@H](Cc1ccccc1)NC(=O)OC(C)(C)C)C(=O)NCc1ccc(CN)cc1` (stereo not given in full), the 50% inhibitory concentration (IC50) is 0.022 µM.
Still for that read-out and setting: for `CC(C)C[C@H](NC(=O)CC(O)[C@H](CC(C)C)NC(=O)[C@@H](CC(=O)[C@H](Cc1ccccc1)NC(=O)OCc1ccccc1)Cc1ccccc1)C(=O)NCc1ccccc1` (stereo not given in full) the value was 23 µM; for `CC(C)C[C@H](NC(=O)OCc1ccccc1)C(=O)C[C@@H](Cc1ccccc1)C(=O)N[C@@H](CC(C)C)C(O)CC(=O)N[C@@H](CC(C)C)C(=O)NCc1ccccc1` (stereo not given in full), 11 µM; for `CC(C)C[C@H](NC(=O)CC(O)[C@H](CC(C)C)NC(=O)[C@H](Cc1ccccc1)CC(O)[C@H](Cc1ccccc1)NC(=O)OCc1ccccc1)C(=O)NCc1ccccc1` (stereo not given in full), 3.7 µM.
`CC(C)C[C@H](NC(=O)C[C@@H](O)C(CC1CCCCC1)NC(=O)C/C=C/[C@H](Cc1ccccc1)NC(=O)OC(C)(C)C)C(=O)NCc1ccccc1` (stereo not given in full) yielded an IC50 of 1.3 µM.
Still for that read-out and setting: for `CC(C)C[C@H](NC(=O)C[C@@H](O)C(CC1CCCCC1)NC(=O)/C=C/C(O)[C@H](Cc1ccccc1)NC(=O)OC(C)(C)C)C(=O)NCc1ccc(CNC(=O)OCc2ccccc2)cc1` (stereo not given in full) the value was 0.47 µM; for `CC(C)C[C@H](NC(=O)[C@H](C)NC(=O)CC(O)[C@H](CC(C)C)NC(=O)[C@H](Cc1ccccc1)[S+]([O-])C[C@H](Cc1ccccc1)NC(=O)OC(C)(C)C)C(O)CC(=O)NCc1ccccc1` (stereo not given in full), 5.6 µM.
On to `CC(C)C[C@H](NC(=O)CC(O)[C@H](CC(C)C)NC(=O)CC1OC1[C@H](Cc1ccccc1)NC(=O)OC(C)(C)C)C(=O)NCc1ccccc1` (stereo in doubt; 32), for which the 50% inhibitory concentration (IC50) is 1.2 µM.
`CC(C)C[C@H](NC(=O)CC(O)[C@H](CC(C)C)NC(=O)CC1OC1[C@H](Cc1ccccc1)NC(=O)OC(C)(C)C)C(=O)NCc1ccccc1` (stereo in doubt; 37) gave an IC50 greater than 100 µM.

Another assay deals with Renin (monkey). Kind of assay: The compound was tested in vitro for inhibitory activity against Renin in monkey plasma.
For the molecule `CC(C)C[C@H](NC(=O)CC(O)[C@H](CC(C)C)NC(=O)CNC(=O)[C@H](Cc1ccccc1)NC(=O)OC(C)(C)C)C(=O)NCc1ccccc1` (stereo not given in full), 1.1 µM corresponded to half-maximal inhibition (IC50).
